What was measured:
Format in all cases: functional
[1] = molecular target: Human immunodeficiency virus type 1 reverse transcriptase (Human immunodeficiency virus 1) (UniProt Q72547); experiment: Compound ability to inhibit the production of HIV reverse transcriptase (RT) in preinfected PBL (peripheral blood lymphocytes) at 7 days at a concentration 5 uM
Summary of the method: (§1)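 PBL were infected with HIV-1 for 1 h at 37 °C, washed twice, and resuspended in complete medium with 10% interleukin-2 and anti-human α-interferon (1000 units/mL). Cells were plated at 1×10^6 cells/well with or without compound. At each time point, 50 µL supernatant was taken for RT assay ([³H]dTTP incorporation, cpm).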

[2] = molecular target: Human immunodeficiency virus type 1 reverse transcriptase (Human immunodeficiency virus 1) (UniProt Q72547); experiment: Compounds were evaluated for anti-RT activity by MTT dose and % cell / viability was reported at 9 days of culture
Summary of the method: (§2)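 HIV-1 was preincubated with compound at 25 µM for 60 min at 37 °C, pelleted, and added to CEM-C113 cells (1×10^5 cells/mL) for 60 min at 37 °C. Medium was then replaced without compound. At days 7 and 9, viability was read by MTT assay on 100 µL of cell suspension.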

[3] = molecular target: Human immunodeficiency virus type 1 reverse transcriptase (Human immunodeficiency virus 1) (UniProt Q72547); experiment: Compounds were evaluated for anti-RT activity by MTT dose and % cell / viability was reported at 13 days of culture
[4] = molecular target: Human immunodeficiency virus type 1 reverse transcriptase (Human immunodeficiency virus 1) (UniProt Q72547); experiment: Compound ability to inhibit the production of HIV reverse transcriptase (RT) in preinfected PBL (peripheral blood lymphocytes) at 14 days at a concentration 5 uM; summary of the method: as §1
[5] = molecular target: Human immunodeficiency virus type 1 reverse transcriptase (Human immunodeficiency virus 1) (UniProt Q72547); experiment: Compounds were evaluated for anti-RT activity by MTT dose and %protection was reported at 13 days of culture
CCRF-CEM [6] = experiment: Concentration that reduced by 50% the HIV induced CPE (cytopathic effect) on day 7.; details: Homo sapiens, 168 h, read-out: ED50 (the source's name)
Summary of the method: (§3)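 CEM-C113 cells (1×10^5 cells/mL) were infected with HIV-1 LAV-Bru or mock-infected, with compound dilutions in triplicate, for at least 7 days. Medium with or without drug was renewed every 3–4 days for longer runs. MTT absorbance was read at 540 nm. CD50 = 50% reduction of mock-infected absorbance; ED50 = dose giving 50% protection from CPE. Values are averages of at least two experiments.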

[7] = molecular target: Human immunodeficiency virus type 1 reverse transcriptase (Human immunodeficiency virus 1) (UniProt Q72547); experiment: Compound ability to inhibit the production of HIV reverse transcriptase (RT) in preinfected PBL (peripheral blood lymphocytes) at 10 days at a concentration 5 uM; summary of the method: as §1
[8] = molecular target: Human immunodeficiency virus type 1 reverse transcriptase (Human immunodeficiency virus 1) (UniProt Q72547); experiment: Compound ability to inhibit the production of HIV reverse transcriptase (RT) in culture supernatant of monocytic U937 on at 11 days at a concentration 1 uM
Summary of the method: (§4)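 HIV-1-infected monocytic U937 cultures were kept up to 14 days with compound. Supernatant RT activity was measured as for CEM-C113, as [³H] cpm/50 µL. % inhibition = 100 − 100 × (cpm of treated samples / cpm of control virus).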

[9] = molecular target: Human immunodeficiency virus type 1 reverse transcriptase (Human immunodeficiency virus 1) (UniProt Q72547); experiment: Compound ability to inhibit the production of HIV reverse transcriptase (RT) in preinfected PBL (peripheral blood lymphocytes) at 14 days at a concentration 1 uM; summary of the method: as §1
[10] = molecular target: Human immunodeficiency virus type 1 reverse transcriptase (Human immunodeficiency virus 1) (UniProt Q72547); experiment: Compounds were evaluated for anti-RT activity at 9 days of culture
Summary of the method: (§5)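 HIV-1 (12 500 CCID50) was preincubated with compound at 25 µM final for 60 min at 37 °C, pelleted by ultracentrifugation and resuspended. RT was measured at once with poly(rA)-oligo(dT) and ³H-dTTP (1 h, 37 °C, cpm). Treated virus was then put on CEM-C113 cells for 60 min and replaced with compound-free medium. Supernatant RT was read at days 7 and 9.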

[11] = molecular target: Human immunodeficiency virus type 1 reverse transcriptase (Human immunodeficiency virus 1) (UniProt Q72547); experiment: Compounds were evaluated for anti-RT activity by MTT dose and % cell / viability was reported at 7 days of culture; summary of the method: as §2
CCRF-CEM [12] = experiment: Concentration required to reduce the viability of uninfected cells (CEM-CL13) by 50% on day 11.; details: Homo sapiens, 264 h, read-out: CD50 (the source's name); summary of the method: as §3
CCRF-CEM [13] = experiment: Concentration that reduced by 50% the HIV induced CPE (cytopathic effect) on day 22.; details: Homo sapiens, 528 h, read-out: ED50 (the source's name); summary of the method: as §3
[14] = molecular target: Human immunodeficiency virus type 1 reverse transcriptase (Human immunodeficiency virus 1) (UniProt Q72547); experiment: Compound ability to inhibit the production of HIV reverse transcriptase (RT) in culture supernatant of monocytic U937 on at 7 days at a concentration 1 uM; summary of the method: as §4
[15] = molecular target: Human immunodeficiency virus type 1 reverse transcriptase (Human immunodeficiency virus 1) (UniProt Q72547); experiment: Compound ability to inhibit the production of HIV reverse transcriptase (RT) in culture supernatant of CEM-CL13 on at 15 days at a concentration 0.2 uM
Summary of the method: (§6)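 CEM-C113 cells in RPMI 1640 with 5% heat-inactivated FCS and polybrene (2 µg/mL) were plated at 1×10^5 cells/mL with compound in PBS, in triplicate, and infected with HIV-1 LAV-Bru. From day 7, every 3–4 days, fresh medium with or without drug was added and 50 µL supernatant was taken for RT microassay. The RT microassay used poly(rA)-oligo(dT) and (methyl-³H)dTTP for 1 h at 37 °C, with TCA precipitation, read as cpm/50 µL.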

[16] = molecular target: Human immunodeficiency virus type 1 reverse transcriptase (Human immunodeficiency virus 1) (UniProt Q72547); experiment: Compounds were evaluated for anti-RT activity at 0 days of culture; summary of the method: as §5
[17] = molecular target: Human immunodeficiency virus type 1 reverse transcriptase (Human immunodeficiency virus 1) (UniProt Q72547); experiment: Compound ability to inhibit the production of HIV reverse transcriptase (RT) in preinfected PBL (peripheral blood lymphocytes) at 7 days at a concentration 1 uM; summary of the method: as §1
[18] = molecular target: Human immunodeficiency virus type 1 reverse transcriptase (Human immunodeficiency virus 1) (UniProt Q72547); experiment: Compounds were evaluated for anti-RT activity by MTT dose and %protection was reported at 9 days of culture; summary of the method: as §2
CCRF-CEM [19] = experiment: Concentration required to reduce the viability of uninfected cells (CEM-CL13) by 50% on day 19.; details: Homo sapiens, 456 h, read-out: CD50 (the source's name); summary of the method: as §3
[20] = molecular target: Human immunodeficiency virus type 1 reverse transcriptase (Human immunodeficiency virus 1) (UniProt Q72547); experiment: Percent inhibition evaluated for anti-RT activity at 7 days of culture; parameters: concentration or dose not given beside the values; details: concentration not given here; summary of the method: as §5
[21] = molecular target: Human immunodeficiency virus type 1 reverse transcriptase (Human immunodeficiency virus 1) (UniProt Q72547); experiment: Compound ability to inhibit the production of HIV reverse transcriptase (RT) in culture supernatant of CEM-CL13 on at 26 days at a concentration 0.2 uM; summary of the method: as §6
[22] = molecular target: Human immunodeficiency virus type 1 reverse transcriptase (Human immunodeficiency virus 1) (UniProt Q72547); experiment: Compound ability to inhibit the production of HIV reverse transcriptase (RT) in culture supernatant of CEM-CL13 on at 7 days at a concentration 0.2 uM; summary of the method: as §6
CCRF-CEM [23] = experiment: Concentration that reduced by 50% the HIV induced CPE (cytopathic effect) on day 19.; details: Homo sapiens, 456 h, read-out: ED50 (the source's name); summary of the method: as §3
CCRF-CEM [24] = experiment: Concentration that reduced by 50% the HIV induced CPE (cytopathic effect) on day 11.; details: Homo sapiens, 264 h, read-out: ED50 (the source's name); summary of the method: as §3
[25] = molecular target: Human immunodeficiency virus type 1 reverse transcriptase (Human immunodeficiency virus 1) (UniProt Q72547); experiment: Compound ability to inhibit the production of HIV reverse transcriptase (RT) in culture supernatant of monocytic U937 on at 14 days at a concentration 1 uM; summary of the method: as §4
[26] = molecular target: Human immunodeficiency virus type 1 reverse transcriptase (Human immunodeficiency virus 1) (UniProt Q72547); experiment: Percent inhibition measured as the production of HIV reverse transcriptase (RT) in culture supernatant of monocytic U937 on at 14 days at a concentration 1 uM
Summary of the method: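 U937 cells in RPMI 1640 with 5% heat-inactivated FCS, penicillin, streptomycin and polybrene (2 μg/mL), 37 °C, 5% CO2. Infected with HIV-1 LAV-Bru; compounds diluted in PBS. 50 μL supernatant aliquots were assayed for RT: 1 h, 37 °C, pH 7.8, Mg2+, poly(rA)-oligo(dT), [3H]dTTP, TCA-pyrophosphate stop, filter counting. % inhibition = 100 − 100 × (treated cpm / virus-control cpm).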

[27] = molecular target: Human immunodeficiency virus type 1 reverse transcriptase (Human immunodeficiency virus 1) (UniProt Q72547); experiment: Percent inhibition evaluated for anti-RT activity at 0 days of culture; parameters: concentration or dose not given beside the values; details: concentration not given here; summary of the method: as §5

Row | SMILES | Cell viability [2] [%] | Cell viability [3] [%] | Protection [5] [%] | EC50 (CCRF-CEM [6]) [nM] | Activity (c.p.m. 50ul-1) [8] | Activity (c.p.m. 50ul-1) [10] | Cell viability [11] [%] | CC50 (CCRF-CEM [12]) [nM] | EC50 (CCRF-CEM [13]) [nM] | Activity (c.p.m. 50ul-1) [14] | Activity (c.p.m. 50ul-1) [15] | Activity (c.p.m. 50ul-1) [16] | Activity (c.p.m. 50ul-1) [17] | Protection [18] [%] | CC50 (CCRF-CEM [19]) [nM] | inhibition [20] [%] | Activity (c.p.m. 50ul-1) [21] | Activity (c.p.m. 50ul-1) [22] | EC50 (CCRF-CEM [23]) [nM] | EC50 (CCRF-CEM [24]) [nM] | other results
1 | Cc1cn([C@H]2C[C@H](N=[N+]=[N-])[C@@H](CO)O2)c(=O)[nH]c1=O [ZIDOVUDINE] | 79 | 34 | 26 | 120 | 134000 | 7500 | 100 | 23000 | 450 | 36000 | 1100 | 19000 | 972 | 76 | 26000 | 92 | 28000 | 1500 | 180 | 120 | Activity (c.p.m. 50ul-1) [1]: 965; Activity (c.p.m. 50ul-1) [4]: 302; Activity (c.p.m. 50ul-1) [7]: 984; Activity (c.p.m. 50ul-1) [9]: 2020; Activity (c.p.m. 50ul-1) [25]: 37000; inhibition [26]: 0%
2 | CCCCCCCCCCCCCCCCOP(=O)(OC[C@H]1OC(O)[C@H](O)[C@@H](O)[C@@H]1O)OC[C@H]1OC(n2cc(C)c(=O)[nH]c2=O)C[C@@H]1N=[N+]=[N-] (stereo partly specified) | 62 | 39 | 28 | 180 | 68000 | 13000 | 85 | 3000 | 800 | 66000 | 1600 | 16000 | 3490 | 52 | 3200 | 87 | 64000 | 4500 | 1500 | 180 | Activity (c.p.m. 50ul-1) [1]: 8210; Activity (c.p.m. 50ul-1) [4]: 157000; Activity (c.p.m. 50ul-1) [7]: 36400; Activity (c.p.m. 50ul-1) [9]: 144000; inhibition [27]: 9%; Activity (c.p.m. 50ul-1) [25]: 4000; inhibition [26]: 79%
3 | CCCCCCCCCCCCCCCCOP(=O)(OCCO[C@H]1O[C@H](CO)[C@@H](O)[C@H](O)[C@@H]1O)OCC1OC(n2cc(C)c(=O)[nH]c2=O)CC1N=[N+]=[N-] (stereo partly specified) | 25 | 12 | 0 | 180 | 243000 | 44000 | 41 | 28000 | 1300 | 401000 | 2400 | 13000 | 30200 | 4 | 3400 | 0 | 61000 | 3900 | 1700 | 1000 | inhibition [27]: 26%; Activity (c.p.m. 50ul-1) [25]: 55000; inhibition [26]: 0%

From ChEMBL document CHEMBL1125259, “Lipophilic glycosyl phosphotriester derivatives of AZT: synthesis, NMR transmembrane transport study, and antiviral activity” (1991)
